In ChEMBL document CHEMBL4184148 (Bioorg Med Chem Lett, 2017):

Legend:
[1] = molecular target: Serine/threonine-protein kinase D3 (Homo sapiens) (UniProt O94806); test: Binding affinity to wild-type human partial length PRKD3 (S543 to E863 residues) expressed in Escherichia coli BL21 at 1 uM by Kinomescan method relative to control
[2] = system: Receptor-type tyrosine-protein kinase FLT3 (Homo sapiens), P36888 [R834Q]; test: Binding affinity to human partial length FLT3 R834Q mutant (V592 to Y969 residues) expressed in HEK293 cells at 1 uM by Kinomescan method relative to control; assay type: cell-based
[3] = molecular target: Wee1-like protein kinase (Homo sapiens) (UniProt P30291); test: Binding affinity to wild-type human partial length WEE1 (M291 to K575 residues) expressed in Escherichia coli BL21 at 1 uM by Kinomescan method relative to control
[4] = system: Proto-oncogene tyrosine-protein kinase receptor Ret (Homo sapiens), P07949 [V804L]; test: Binding affinity to human partial length RET V804L mutant (E713 to D1014 residues) expressed in Escherichia coli BL21 at 1 uM by Kinomescan method relative to control
[5] = molecular target: Interleukin-1 receptor-associated kinase 4 (Homo sapiens) (UniProt Q9NWZ3); test: Binding affinity to wild-type human partial length IRAK4 (M1 to S460 residues) expressed in HEK293 cells at 1 uM by Kinomescan method relative to control; assay type: cell-based
[6] = molecular target: Serine/threonine-protein kinase Nek7 (Homo sapiens) (UniProt Q8TDX7); test: Binding affinity to wild-type human full length NEK7 (M1 to S302 residues) expressed in Escherichia coli BL21 at 1 uM by Kinomescan method relative to control
Sequence of Serine/threonine-protein kinase Nek7 (Homo sapiens) (Q8TDX7 whole entry, looked up, the tested form may be a part): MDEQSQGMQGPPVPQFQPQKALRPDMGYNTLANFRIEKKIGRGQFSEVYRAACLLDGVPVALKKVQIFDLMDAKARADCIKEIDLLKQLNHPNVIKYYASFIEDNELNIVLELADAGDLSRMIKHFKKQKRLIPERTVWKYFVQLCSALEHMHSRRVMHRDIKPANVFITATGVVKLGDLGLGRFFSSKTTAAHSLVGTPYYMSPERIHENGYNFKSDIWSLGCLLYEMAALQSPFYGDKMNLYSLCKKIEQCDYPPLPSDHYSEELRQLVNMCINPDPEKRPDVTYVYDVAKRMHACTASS
Summary of the method: (§1)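 Kinome-wide competition binding panel run by an outside provider, with each compound tested at a single concentration. Activity is read against the kinase panel.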

[7] = molecular target: Serine/threonine-protein kinase D1 (Homo sapiens) (UniProt Q15139); test: Binding affinity to wild-type human partial length PRKD1 (G551 to E870 residues) expressed in Escherichia coli BL21 at 1 uM by Kinomescan method relative to control
Sequence of Serine/threonine-protein kinase D1 (Homo sapiens) (Q15139 whole entry, the tested form may be a part): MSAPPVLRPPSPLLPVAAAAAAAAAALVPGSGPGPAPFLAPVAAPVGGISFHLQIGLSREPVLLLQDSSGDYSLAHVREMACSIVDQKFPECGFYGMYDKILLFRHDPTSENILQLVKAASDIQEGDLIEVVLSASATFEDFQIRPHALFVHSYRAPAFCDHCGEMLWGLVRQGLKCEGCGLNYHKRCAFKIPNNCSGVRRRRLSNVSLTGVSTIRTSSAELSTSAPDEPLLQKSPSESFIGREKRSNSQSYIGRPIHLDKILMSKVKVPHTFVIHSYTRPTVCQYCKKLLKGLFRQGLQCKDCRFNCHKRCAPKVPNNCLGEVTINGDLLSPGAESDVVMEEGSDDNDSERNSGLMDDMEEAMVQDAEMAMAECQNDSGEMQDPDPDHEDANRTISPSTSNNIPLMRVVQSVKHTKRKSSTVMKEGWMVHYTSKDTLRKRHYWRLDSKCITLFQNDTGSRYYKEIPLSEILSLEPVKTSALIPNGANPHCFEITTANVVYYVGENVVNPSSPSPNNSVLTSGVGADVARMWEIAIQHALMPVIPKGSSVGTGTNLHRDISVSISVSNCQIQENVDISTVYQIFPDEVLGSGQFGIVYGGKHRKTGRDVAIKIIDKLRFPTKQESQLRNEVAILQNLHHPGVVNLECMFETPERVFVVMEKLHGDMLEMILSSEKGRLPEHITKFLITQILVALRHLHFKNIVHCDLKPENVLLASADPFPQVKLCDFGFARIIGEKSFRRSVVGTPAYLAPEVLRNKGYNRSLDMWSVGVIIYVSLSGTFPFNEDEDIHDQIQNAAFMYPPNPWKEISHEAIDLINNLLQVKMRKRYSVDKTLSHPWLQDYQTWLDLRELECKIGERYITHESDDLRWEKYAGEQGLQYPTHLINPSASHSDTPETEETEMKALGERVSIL

[8] = molecular target: MAP kinase-activated protein kinase 2 (Homo sapiens) (UniProt P49137); test: Binding affinity to wild-type human partial length MAPKAPK2 (V48 to D345 residues) expressed in Escherichia coli BL21 at 1 uM by Kinomescan method relative to control
Sequence of MAP kinase-activated protein kinase 2 (Homo sapiens) (P49137 whole entry, looked up, the tested form may be a part): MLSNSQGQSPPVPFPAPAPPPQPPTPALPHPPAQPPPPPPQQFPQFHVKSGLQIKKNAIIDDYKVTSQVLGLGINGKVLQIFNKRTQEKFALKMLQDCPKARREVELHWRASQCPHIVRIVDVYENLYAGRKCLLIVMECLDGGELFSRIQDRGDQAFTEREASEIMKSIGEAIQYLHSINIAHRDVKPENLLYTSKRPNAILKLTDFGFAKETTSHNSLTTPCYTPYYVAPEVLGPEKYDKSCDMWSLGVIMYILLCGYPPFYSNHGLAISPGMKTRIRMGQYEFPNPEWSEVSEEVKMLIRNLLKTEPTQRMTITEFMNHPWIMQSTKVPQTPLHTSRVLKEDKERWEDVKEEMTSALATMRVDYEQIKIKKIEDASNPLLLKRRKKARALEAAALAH

[9] = molecular target: Tyrosine-protein kinase receptor Tie-1 (Homo sapiens) (UniProt P35590); test: Binding affinity to wild-type human partial length TIE1 (T819 to A1138 residues) expressed in Escherichia coli BL21 at 1 uM by Kinomescan method relative to control
Sequence of Tyrosine-protein kinase receptor Tie-1 (Homo sapiens) (P35590 whole entry, the tested form may be a part): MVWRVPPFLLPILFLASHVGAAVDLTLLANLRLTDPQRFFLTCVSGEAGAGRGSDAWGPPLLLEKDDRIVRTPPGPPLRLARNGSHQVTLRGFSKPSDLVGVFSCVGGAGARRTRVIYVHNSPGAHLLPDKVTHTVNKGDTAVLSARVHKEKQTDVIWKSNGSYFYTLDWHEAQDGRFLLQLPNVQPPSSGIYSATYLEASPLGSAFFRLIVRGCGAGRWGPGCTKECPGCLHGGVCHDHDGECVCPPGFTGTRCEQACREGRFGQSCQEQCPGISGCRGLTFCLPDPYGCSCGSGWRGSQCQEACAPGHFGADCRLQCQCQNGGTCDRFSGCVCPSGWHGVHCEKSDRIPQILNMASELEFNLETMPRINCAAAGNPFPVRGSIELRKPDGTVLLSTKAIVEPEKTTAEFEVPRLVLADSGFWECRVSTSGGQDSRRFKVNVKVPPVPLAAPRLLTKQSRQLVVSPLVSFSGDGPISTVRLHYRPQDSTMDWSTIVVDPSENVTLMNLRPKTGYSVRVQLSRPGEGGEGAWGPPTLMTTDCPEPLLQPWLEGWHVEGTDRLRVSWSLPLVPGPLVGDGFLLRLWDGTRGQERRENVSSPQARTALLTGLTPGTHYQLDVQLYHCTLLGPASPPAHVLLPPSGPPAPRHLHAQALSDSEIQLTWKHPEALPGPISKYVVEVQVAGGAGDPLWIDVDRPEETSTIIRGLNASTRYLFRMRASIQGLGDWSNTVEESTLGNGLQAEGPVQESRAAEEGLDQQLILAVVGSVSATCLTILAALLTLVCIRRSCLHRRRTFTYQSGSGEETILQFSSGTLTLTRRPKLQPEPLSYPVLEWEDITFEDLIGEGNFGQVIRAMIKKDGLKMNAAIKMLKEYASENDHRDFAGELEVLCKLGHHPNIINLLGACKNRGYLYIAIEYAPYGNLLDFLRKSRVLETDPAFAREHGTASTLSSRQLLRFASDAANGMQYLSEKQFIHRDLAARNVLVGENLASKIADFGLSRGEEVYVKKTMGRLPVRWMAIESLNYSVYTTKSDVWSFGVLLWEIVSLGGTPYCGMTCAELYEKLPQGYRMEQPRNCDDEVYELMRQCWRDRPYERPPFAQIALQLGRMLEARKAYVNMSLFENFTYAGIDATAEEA

[10] = molecular target: Vascular endothelial growth factor receptor 3 (Homo sapiens) (UniProt P35916); test: Binding affinity to wild-type human partial length FLT4 (E821 to E1196 residues) expressed in Escherichia coli BL21 at 1 uM by Kinomescan method relative to control
[11] = molecular target: 5'-AMP-activated protein kinase catalytic subunit alpha-1 (Homo sapiens) (UniProt Q13131); test: Binding affinity to wild-type human partial length AMPK alpha1 (M1 to E306 residues) expressed in Escherichia coli BL21 at 1 uM by Kinomescan method relative to control; summary of the method: as §1
Sequence of 5'-AMP-activated protein kinase catalytic subunit alpha-1 (Homo sapiens) (Q13131 whole entry, looked up, the tested form may be a part): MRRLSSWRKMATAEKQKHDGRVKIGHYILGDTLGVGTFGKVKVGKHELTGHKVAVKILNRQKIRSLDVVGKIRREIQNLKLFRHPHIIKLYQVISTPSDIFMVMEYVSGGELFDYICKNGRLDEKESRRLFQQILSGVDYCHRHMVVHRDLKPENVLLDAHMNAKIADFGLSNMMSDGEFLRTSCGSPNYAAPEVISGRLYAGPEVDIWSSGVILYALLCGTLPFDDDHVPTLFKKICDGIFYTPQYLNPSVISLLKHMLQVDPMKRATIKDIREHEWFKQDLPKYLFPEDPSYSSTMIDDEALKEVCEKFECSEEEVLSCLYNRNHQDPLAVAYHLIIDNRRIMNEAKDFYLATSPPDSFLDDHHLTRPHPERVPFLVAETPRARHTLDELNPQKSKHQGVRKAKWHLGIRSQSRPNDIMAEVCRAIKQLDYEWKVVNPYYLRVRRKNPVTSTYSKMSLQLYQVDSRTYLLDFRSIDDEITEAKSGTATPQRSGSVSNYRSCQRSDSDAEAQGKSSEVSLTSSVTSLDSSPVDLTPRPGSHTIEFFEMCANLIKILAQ

[12] = molecular target: Mast/stem cell growth factor receptor Kit (Homo sapiens) (UniProt P10721); test: Binding affinity to wild-type human partial length autoinhibited KIT (Y545 to D952 residues) expressed in HEK293 cells at 1 uM by Kinomescan method relative to control; assay type: cell-based; parameters: scale not given: the % may be the effect or the level left
[13] = molecular target: Cyclin-dependent kinase-like 3 (Homo sapiens) (UniProt Q8IVW4); test: Binding affinity to wild-type human partial length CDKL3 (M1 to D327 residues) expressed in Escherichia coli BL21 at 1 uM by Kinomescan method relative to control
[14] = molecular target: Mitogen-activated protein kinase kinase kinase kinase 2 (Homo sapiens) (UniProt Q12851); test: Binding affinity to wild-type human partial length MAP4K2 (M1 to G318 residues) expressed in HEK293 cells at 1 uM by Kinomescan method relative to control; assay type: cell-based
Sequence of Mitogen-activated protein kinase kinase kinase kinase 2 (Homo sapiens) (Q12851 whole entry, the tested form may be a part): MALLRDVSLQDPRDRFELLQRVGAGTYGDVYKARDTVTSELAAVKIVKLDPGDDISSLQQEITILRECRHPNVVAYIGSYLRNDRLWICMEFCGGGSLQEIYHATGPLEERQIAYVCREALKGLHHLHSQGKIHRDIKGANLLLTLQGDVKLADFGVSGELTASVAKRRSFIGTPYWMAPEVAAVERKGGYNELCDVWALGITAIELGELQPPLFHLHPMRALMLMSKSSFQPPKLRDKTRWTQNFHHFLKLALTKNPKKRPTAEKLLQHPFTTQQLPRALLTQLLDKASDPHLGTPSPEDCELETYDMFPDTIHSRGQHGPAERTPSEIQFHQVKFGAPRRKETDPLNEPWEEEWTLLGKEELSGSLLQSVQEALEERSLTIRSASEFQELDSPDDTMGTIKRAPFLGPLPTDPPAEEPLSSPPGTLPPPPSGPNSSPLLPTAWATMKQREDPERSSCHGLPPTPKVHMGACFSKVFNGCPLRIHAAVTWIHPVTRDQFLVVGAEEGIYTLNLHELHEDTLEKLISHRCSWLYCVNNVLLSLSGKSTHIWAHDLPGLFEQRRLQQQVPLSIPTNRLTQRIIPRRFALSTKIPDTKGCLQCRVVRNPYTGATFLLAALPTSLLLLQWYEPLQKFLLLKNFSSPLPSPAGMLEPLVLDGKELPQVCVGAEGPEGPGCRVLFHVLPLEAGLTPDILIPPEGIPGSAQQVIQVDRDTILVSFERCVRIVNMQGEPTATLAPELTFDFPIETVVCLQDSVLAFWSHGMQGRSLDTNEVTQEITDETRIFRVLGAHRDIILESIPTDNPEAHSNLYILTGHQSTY

[15] = molecular target: Myosin light chain kinase 2, skeletal/cardiac muscle (Homo sapiens) (UniProt Q9H1R3); test: Binding affinity to wild-type human partial length MYLK2 (D258 to K570 residues) expressed in Escherichia coli BL21 at 1 uM by Kinomescan method relative to control
[16] = molecular target: Ribosomal protein S6 kinase beta-1 (Homo sapiens) (UniProt P23443); test: Binding affinity to wild-type human partial length S6K1 (M1 to S421 residues) expressed in HEK293 cells at 1 uM by Kinomescan method relative to control; assay type: cell-based
Sequence of Ribosomal protein S6 kinase beta-1 (Homo sapiens) (P23443 whole entry, looked up, the tested form may be a part): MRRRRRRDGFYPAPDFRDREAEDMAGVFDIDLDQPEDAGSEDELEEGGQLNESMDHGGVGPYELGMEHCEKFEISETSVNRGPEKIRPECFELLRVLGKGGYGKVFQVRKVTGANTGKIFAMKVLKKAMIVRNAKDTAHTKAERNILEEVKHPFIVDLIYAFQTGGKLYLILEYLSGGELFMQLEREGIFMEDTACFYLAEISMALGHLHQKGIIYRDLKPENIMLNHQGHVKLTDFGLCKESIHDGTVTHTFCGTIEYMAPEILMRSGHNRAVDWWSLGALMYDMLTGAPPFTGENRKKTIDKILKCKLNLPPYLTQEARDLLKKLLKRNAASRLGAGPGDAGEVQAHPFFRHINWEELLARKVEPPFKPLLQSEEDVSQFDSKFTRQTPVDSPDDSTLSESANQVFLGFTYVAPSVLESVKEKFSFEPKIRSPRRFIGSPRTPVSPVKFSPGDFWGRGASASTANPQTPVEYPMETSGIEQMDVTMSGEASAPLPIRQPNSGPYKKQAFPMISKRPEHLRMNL

[17] = molecular target: Cyclin-dependent kinase 3 (Homo sapiens) (UniProt Q00526); test: Binding affinity to wild-type human full length CDK3 (M1 to H305 residues) expressed in Escherichia coli BL21 at 1 uM by Kinomescan method relative to control
Sequence of Cyclin-dependent kinase 3 (Homo sapiens) (Q00526 whole entry, looked up, the tested form may be a part): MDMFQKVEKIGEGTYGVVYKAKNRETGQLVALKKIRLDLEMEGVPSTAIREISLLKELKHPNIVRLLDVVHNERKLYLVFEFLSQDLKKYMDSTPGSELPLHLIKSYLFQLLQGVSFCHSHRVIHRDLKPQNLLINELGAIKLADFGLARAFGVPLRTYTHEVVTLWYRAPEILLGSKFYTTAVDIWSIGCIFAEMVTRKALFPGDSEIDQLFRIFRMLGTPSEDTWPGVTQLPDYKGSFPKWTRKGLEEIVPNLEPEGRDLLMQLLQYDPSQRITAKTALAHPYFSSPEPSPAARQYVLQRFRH
Summary of the method: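 Run as one kinome-wide competition binding panel with each compound at a single fixed concentration. Results were plotted as a kinome-wide selectivity map.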

[18] = molecular target: Serine/threonine-protein kinase PLK4 (Homo sapiens) (UniProt O00444); test: Binding affinity to wild-type human partial length PLK4 (M1 to S273 residues) expressed in HEK293 cells at 1 uM by Kinomescan method relative to control; assay type: cell-based
[19] = molecular target: Serine/threonine-protein kinase TBK1 (Homo sapiens) (UniProt Q9UHD2); test: Binding affinity to wild-type human full length TBK1 (M1 to L729 residues) expressed in HEK293 cells at 1 uM by Kinomescan method relative to control; assay type: cell-based
[20] = molecular target: Serine/threonine-protein kinase NLK (Homo sapiens) (UniProt Q9UBE8); test: Binding affinity to wild-type human full length NLK (M13 to E527 residues) expressed in Escherichia coli BL21 at 1 uM by Kinomescan method relative to control; summary of the method: as §1
[21] = system: Epidermal growth factor receptor (Homo sapiens), P00533 [L858R]; test: Binding affinity to human partial length EGFR L858R mutant (R669 to V1011 residues) expressed in Escherichia coli BL21 at 1 uM by Kinomescan method relative to control
[22] = molecular target: Phosphorylase b kinase gamma catalytic chain, liver/testis isoform (Homo sapiens) (UniProt P15735); test: Binding affinity to wild-type human partial length PHKG2 (M1 to W300 residues) expressed in Escherichia coli BL21 at 1 uM by Kinomescan method relative to control
[23] = molecular target: Tyrosine-protein kinase TXK (Homo sapiens) (UniProt P42681); test: Binding affinity to wild-type human partial length TXK (L238 to W527 residues) expressed in Escherichia coli BL21 at 1 uM by Kinomescan method relative to control
[24] = molecular target: Ribosomal protein S6 kinase alpha-2 (Homo sapiens) (UniProt Q15349); test: Binding affinity to wild-type human partial length N-terminal RSK2 kinase domain 1 (M1 to D394 residues) expressed in HEK293 cells at 1 uM by Kinomescan method relative to control; assay type: cell-based
[25] = molecular target: SRSF protein kinase 2 (Homo sapiens) (UniProt P78362); test: Binding affinity to wild-type human full length SRPK2 (M1 to S686 residues) expressed in Escherichia coli BL21 at 1 uM by Kinomescan method relative to control; summary of the method: as §1

Row | Compound | Activity [1] [%] | Activity [2] [%] | Activity [3] [%] | Activity [4] [%] | Activity [5] [%] | Activity [6] [%] | Activity [7] [%] | Activity [8] [%] | Activity [9] [%] | Activity [10] [%] | Activity [11] [%] | Activity [12] [%] | Activity [13] [%] | Activity [14] [%] | Activity [15] [%] | Activity [16] [%] | Activity [17] [%] | Activity [18] [%] | Activity [19] [%] | Activity [20] [%] | further results
1 | C=CC(=O)Nc1ccc(C(=O)Nc2ccc(Nc3ncc4c(n3)N(C)c3ccc(C)cc3C(=O)N4C)cc2)cc1 | 90 | 98 | 100 | 84 | 95 | 100 | 93 | 98 | 96 | 98 | 70 | 96 | 98 | 92 | 87 | 91 | 100 | 71 | 94 | 81 | Activity [21]: 86%; Activity [22]: 100%; Activity [23]: 100%; Activity [24]: 82%; Activity [25]: 99%
2 | CCC(=O)Nc1ccc(C(=O)Nc2ccc(Nc3ncc4c(n3)N(C)c3ccc(C)cc3C(=O)N4C)cc2)cc1 | 81 | 86 | 100 | 63 | 79 | 95 | 97 | 100 | 88 | 89 | 64 | 90 | 95 | 97 | 56 | 100 | 95 | 8.2 | 74 | 100 | Activity [21]: 65%; Activity [22]: 88%; Activity [23]: 93%; Activity [24]: 66%; Activity [25]: 100%
